High-throughput results deposited in PubChem BioAssay by several laboratories.
An excerpt weighted towards active compounds, which were near 0.73% of everything screened.
TNAP inh no acc: TNAP (human) inhibition, acceptor-free conditions | P05186 | purified TNAP, CDP-star luminescence, 30 min | inhibition, % at 20 µM | 200,000 compounds, 0.26% hits;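 active = tissue-nonspecific alkaline phosphatase inhibition above about 50% at 20 µM in the single-dose screen, limit read from the data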;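 note: 0% = DMSO negative control and 100% = EDTA positive control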
Arbovirus inh: blocks arbovirus infection. 200,000 compounds, 0.37% hits. arbovirus infection cell-based antiviral screen. inhibition, % at 10 µM. AID 1251; in the data active = inhibition above about 30%
TNAP inh hi DEA: blocks human TNAP under high phosphate acceptor concentration; purified TNAP, CDP-star luminescence, 1 M DEA; inhibition, % at 20 µM; 200,000 compounds, 0.03% hits; AID 1135;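 active = over 50% inhibition of tissue-nonspecific alkaline phosphatase at 20 µM in the single-dose screen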;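 note: plate controls were DMSO wells for no effect and EDTA-quenched wells as full inhibition for full effect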
PKD1 inh: PKD1 (human) kinase inhibition. Q15139. PKD1 kinase fluorescence polarization assay. inhibition, % (no concentration beside the values). 200,000 compounds, 0.056% hits. AID 797; in the data active = inhibition above about 50%
TNAP act hiacc: TNAP (human) activation, high acceptor. P05186. activation factor at 20 µM. purified TNAP, CDP-star luminescence, 1 M DEA, 30 min; hits give high values; 0 = EDTA background, 1 = DMSO-only activity. AID 1136. 200,000 tested, under 10 active;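 active = activation factor at least 2 at 20 µM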
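system = human TNAP | amount = enzyme diluted 1/800 final | reagent = 100 µM CDP-star substrate | signal = luminescent substrate turnover signal | dosing = one dose, 20 µM | benchmarks = EDTA negative control, DMSO positive control | measure = activation factor | timing = 30 min reaction, room temperature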
PKD FP artifact: FP interference, PKD inhibitor counter-screen; inhibition, % at 10 µM; AID 1315; 85 tested, under 10 active; PKD1 FP assay interference counter-screen, fluorescence polarization; shares compounds with PKD1 inh; call rule not given here
Numbers without * were called inactive.

SMILES | TNAP inh no acc | Arbovirus inh | TNAP inh hi DEA | PKD1 inh | TNAP act hiacc | others
CN(C)c1ccc(/C=C/C=C2/C(=O)NC(=O)N(c3ccccc3)C2=O)cc1 | 54* | -31 | 51* | -8 | 0.5
CN1C(=O)c2ccccc2NC(=O)C1Cc1ccccc1 (centres undefined) | 62* | -1 | -2 | 2 | 1
C=CCN1C(=O)NC(=O)/C(=C/C=C/c2ccccc2)C1=O | 2 | 3 | -2 | 4 | 1
CN1CCN(c2cccc3c2C(=O)c2ccccc2C3=O)CC1 | 18 | -25 | 12 | 101* | 0.9 | PKD FP artifact=-9
CCCCC(=O)N/N=C/c1c(O)n(CC)c(=S)[nH]c1=O | 87* | 4 | -9 | -1 | 1.1
Cc1ncc(CN2CCCC(C(=O)c3sccc3C)C2)s1 (centres undefined) | -11 | -2 | -3 | -3 | 1
CCCC/C(=N\O)c1c[nH]c2ccccc12 | 2 | 12 | 0 | 6 | 1
O=C(N/N=C/c1c(O)n(CCC2=CCCCC2)c(=S)[nH]c1=O)c1ccccc1 | -40 | -14 | 0 | 9 | 1
CN1C(=O)C(C2c3ccccc3C(=O)N2Cc2ccccc2)C(=O)N(C)C1=O (centres undefined) | -6 | 8 | -7 | -3 | 1.1
Cc1cc(C=O)c(C)n1C(C)C | 17 | 7 | -4 | -1 | 1
CN1CCN(c2ccccc2N)CC1 | 4 | 8 | -4 | 1 | 1
CN1CCN(c2ccc(/C=C3\C(=O)NC(=S)N(c4cccc(Br)c4)C3=O)o2)CC1 | 47 | 37* | 46 | -14 | 0.5
CCOC(=O)CC(NC(=O)C(Cc1ccc(N(CCCl)CCCl)cc1)NC(C)=O)C(=O)OCC (centres undefined) | -9 | -15 | -1 | -2 | 1
Cc1oc2ccc(OC(=O)N(C)C)cc2c1C(=O)OC(C)C | -7 | 32* | -2 | 0 | 1
CCN(CC)c1ccc(CN(C)CCc2ccc(OC)c(OC)c2)cc1 | -9 | -15 | -5 | 2 | 1.1
COc1ccccc1N1CCN(Cc2cc(C)c(C)cc2O)CC1 | -14 | 32* | -15 | -7 | 1.2
COc1ccc(CCN(C)Cc2ccc(F)cc2F)cc1OC | -15 | 71* | 0 | -1 | 1
OC(c1cccc(Cl)c1)(c1cccc(Cl)c1)C1CN2CCC1CC2 (centres undefined) | -11 | -36 | -5 | -5 | 1.1
NC(=O)c1cn(C2OC(CO)C(O)C2O)c2ncnc(N)c12 (centres undefined) | -4 | -17 | -1 | 94* | 1 | PKD FP artifact=-13
CC[C@]12C=CCN3CCC4(c5cc(Br)c(OC)cc5N(C)C4[C@@](O)(C(=O)OC)[C@@H]1OC(C)=O)C32 (some centres undefined) | -5 | 14 | 1 | 3 | 1
Oc1ccc(CC2CC3CCN2CC3)cc1O (centres undefined) | 75* | 1 | 7 | -12 | 0.9
CCCCC(=O)N/N=C/c1c(O)n(CCc2ccc(OC)c(OC)c2)c(=O)[nH]c1=O | -59 | -10 | 2 | 1 | 1
O=C(N/N=C/c1c(O)n(CCC2=CCCCC2)c(=O)[nH]c1=O)c1ccccc1 | 67* | -1 | -2 | -4 | 1
Cc1nn(Cc2ccccc2)c(Cl)c1C(=O)NC1CCCc2ccccc21 (centres undefined) | -11 | 30* | -2 | -8 | 1
